PKA-R1A activ: activates the PKA-R1A holoenzyme complex; PKA-R1A dissociation, Cy5-IP20 fluorescence polarization; scaled: DMSO 0%, 113 µM cGMP 100%; activation, % at 11.4 µM; actives 0.083% (n = 340,000);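 active = percent activation above the mean of all tested compounds plus 3 SD, cut at about 19% in these data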;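 note: higher means more PKAc released from R1A so a rise in polarization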
aDG glyco up: alpha-DG glycosylation activation; activation, % at 10 µM; Pro5-aDG cells, alpha-DG glycosylation AlphaScreen (IIH6); 0% Pro5, 100% B10-LARGE cell signal; actives 0.22% (n = 360,000);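 active = activation of at least 8% versus controls, or a plate z-score of at least 8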;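 note: Pro5 are CHO cells carrying HIG-tagged alpha-DG that lacks glycosylation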
UCH37 inh: human UCH37 deubiquitinating enzyme inhibition; Q9Y5K5; purified proteasome/UCH37, Ub-AMC cleavage fluorescence; actives 0.33% (n = 330,000); inhibition, % (test concentration not listed); AID 588478;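 active = mean inhibition over replicate wells above about 20%, limit read from the data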
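Material: Human UCH37 enzyme supplied as purified proteasome complex | Schedule: 30 min compound-proteasome preincubation then 25 min substrate reaction, room temperature | Detection: AMC fluorescence from Ub-AMC cleavage, excitation 355 nm, emission 460 nm | Benchmarks: Wells without proteasome as full block, compound-free enzyme plus substrate as uninhibited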
CTSL1 counter: counter-screen for PFM18AAP inhibitors: inhibitors of F. hepatica cathepsin L1 | recombinant F. hepatica cathepsin L1, Z-Leu-Arg-MCA fluorescence | inhibition, % at 5.96 µM | actives 0.49% (n = 300,000);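 active = inhibition above the mean of all tested compounds plus 3 SD, set per screening campaign, cut at about 17% in these data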
PKA-R2B activ: PKA-R2B complex activation. AID 504700. P22694+P31323. PKA-R2B holoenzyme dissociation, Cy5-IP20 fluorescence polarization; R2B truncated from residue 108, S112A mutant; 0% DMSO only, 100% 113 µM cGMP. activation, % at 11.4 µM. actives 0.079% (n = 340,000);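 active = activation above a cutoff set at the mean over all compounds plus 3 SD, cut at about 18% in these data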;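 note: higher means more holoenzyme dissociation and a rise in polarization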
Target sequence (P31323 whole entry, looked up, other chains not shown, the tested form may be a part): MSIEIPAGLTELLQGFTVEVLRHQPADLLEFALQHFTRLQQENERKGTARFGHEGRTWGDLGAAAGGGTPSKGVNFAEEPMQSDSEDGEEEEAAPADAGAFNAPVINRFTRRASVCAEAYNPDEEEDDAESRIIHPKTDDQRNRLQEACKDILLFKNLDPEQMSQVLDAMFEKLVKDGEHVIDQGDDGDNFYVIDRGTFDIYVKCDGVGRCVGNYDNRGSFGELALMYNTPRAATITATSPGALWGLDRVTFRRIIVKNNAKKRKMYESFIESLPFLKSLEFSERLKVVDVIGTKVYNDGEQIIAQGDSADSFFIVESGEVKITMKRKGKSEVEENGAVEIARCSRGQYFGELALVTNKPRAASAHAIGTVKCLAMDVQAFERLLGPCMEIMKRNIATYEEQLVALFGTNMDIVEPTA
aDG glyco conf: alpha-DG glycosylation activation, confirmation | Pro5-aDG cells, IIH6 AlphaLISA; scaled to LARGE-overexpressing B10 cells as 100% | actives 17% (n = 600) | activation, % at 10 µM (by protocol) | shares compounds with aDG glyco up;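 active = activation of at least 7% in one or more replicates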;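 note: cells exposed to compound for two days before detection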
A number is an active result; - = inactive; . = not tested or not shown. Rows were chosen to be rich in hits. Some 0.94% of all compounds tested hit in one or more screens of this group.

SMILES | PKA-R1A activ | aDG glyco up | UCH37 inh | CTSL1 counter | PKA-R2B activ | aDG glyco conf
O=C(NNc1ccnc2cc(Cl)ccc12)C1CCCCC1 | - | 10 | - | - | - | -
O=C(COc1ccc(Cl)cc1)Nc1cccc(-c2ccc3nncn3n2)c1 | - | 3.5 | - | - | - | -
COc1cccc(CN(C)C(=O)c2ccc(S(=O)(=O)Nc3ccccc3F)cc2)c1OC | - | - | - | . | - | .
COc1ccc2cc(CN(C(=O)Nc3ccccc3)C3CCCC3)c(=O)[nH]c2c1 | - | 16 | - | - | - | -
CC(=O)C(=NNc1ccc(Cl)cc1Cl)Sc1nnc(-c2ccccc2)n1-c1ccccc1 | . | . | - | . | . | .
S=C(NCc1ccccc1)Nc1cccc2cnccc12 | - | - | - | - | - | .
CN1CCN(CC(=O)Nc2nc(-c3c[nH]c4ccccc34)cs2)CC1 | - | - | - | - | - | .
CC(=NOCC(=O)OC(C)C(=O)Nc1ccc(C)c(S(=O)(=O)N2CCOCC2)c1)c1ccc2c(c1)OCO2 (centres undefined) | . | . | - | . | . | .
CC/C(=N\NC(=O)C1CCCC1)c1ccc(Br)cc1 | - | 8.8 | . | . | - | -
Cc1ccsc1C=NNC(=O)C1CC(=O)N(c2ccc(F)cc2)C1 (centres undefined) | . | . | - | . | . | .
O=C(NC(=S)NCc1cccnc1)c1cc(Br)ccc1Cl | - | 3.5 | - | - | - | -
COc1ccccc1C=NNC(=O)c1nnn(-c2nonc2N)c1-c1cccs1 | . | . | - | . | . | .
CC[C@]12c3[nH]c4ccc(Cl)cc4c3CCN1C(=O)[C@@H](CC(=O)NCCc1ccccn1)C[C@@H]2C(=O)N1CCN(C(=O)C2CC2)CC1 | - | 7.9 | - | . | - | -
COC(=O)c1c(NC(=O)CSc2nnc(-c3ccco3)n2C)sc(C)c1C | - | 6.1 | - | - | - | -
COc1ccc(C(=O)N/C(=C\c2ccccc2)C(=O)N2CCOCC2)cc1 | - | - | - | - | - | .
Cc1ccc(N2C(=O)C(Cl)=C(NCCO)C2=O)c(C)c1 | - | - | - | - | - | .
CCOC(=O)C1CCCN(S(=O)(=O)c2ccc(S(=O)(=O)N3CCCC3)cc2)C1 (centres undefined) | - | 4.5 | . | - | - | -
O=S(=O)(Oc1ccccc1C=Nn1cnnc1)c1ccccc1 | . | . | - | . | . | .
COc1cc(N=C2C(=O)N3c4c(cccc42)C(C)=CC3(C)C)cc(OC)c1 | - | - | - | - | - | .
O=C1SCCN1N=Cc1ccc([N+](=O)[O-])o1 | - | 7.2 | - | . | - | 3.5
CCCCn1c(N)c(S(=O)(=O)c2ccc(C)cc2)c2nc3ccccc3nc21 | - | - | - | - | - | .
CCC1CCCCN1C(=O)CN1C(=O)c2ccccc2S1(=O)=O (centres undefined) | - | 3.3 | - | - | - | -
CCOC(=O)N1CCN(S(=O)(=O)c2ccc(C(=O)Nc3sc4c(c3C(N)=O)CCN(CC)C4)cc2)CC1 | - | 86 | - | - | - | -
Cc1onc(-c2ccccc2)c1CNS(=O)(=O)c1ccccc1[N+](=O)[O-] | - | 2.6 | - | - | - | -
CN1CCc2c(sc(NC(=O)c3ccc(S(=O)(=O)N4CCCC4)cc3)c2C(N)=O)C1 | - | 14 | - | - | - | -
SMILES | PKA-R1A activ | aDG glyco up | UCH37 inh | CTSL1 counter | PKA-R2B activ | aDG glyco conf
CCOC(=O)Cc1nn(Cc2ccccc2)c(=O)c2ccccc12 | - | - | - | - | - | .
Cc1ccc(C=NNC(=O)C[n+]2ccccc2)o1 | . | . | - | . | . | .
Cc1ccc(CNC(=O)CN(C(=O)C2(C)CC(=O)N=C3C=CC=CN32)c2cccc(C)c2C)cc1 (centres undefined) | - | 2.6 | - | - | - | -
CN(CC(=O)Nc1ccccc1C(=O)NC1CC1)Cc1ccco1 | - | 4.2 | - | . | - | -
CC(C)NC(=O)N(C)C[C@H]1Oc2ccc(NC(=O)Cc3ccccc3)cc2C(=O)N([C@H](C)CO)C[C@@H]1C | - | 9.5 | - | . | - | -
Cn1c(=O)oc2cc(S(=O)(=O)NCCC(=O)NCCc3ccccc3)ccc21 | - | 4.3 | - | - | - | -
Cc1cc(C=NNc2ccc([N+](=O)[O-])cn2)c(C)n1-c1ccc(C(=O)O)cc1 | . | . | - | . | . | .
Cc1nn(C)c(C(=O)NCc2ccc(Cl)cc2)c1Cl | - | 4.9 | - | - | - | -
CCOc1ccc(S(=O)(=O)N2CCN(c3ccccc3OC)CC2)c2cccnc12 | - | 6.5 | - | - | - | -
Cc1cccc(OCC(=O)NN=Cc2cc([N+](=O)[O-])ccc2N2CCOCC2)c1 | . | . | - | . | . | .
CC(/C=N/NC(=O)c1cccs1)=C\c1ccco1 | - | - | . | - | - | .
CCOc1ccc(NC(=S)NC23CC4CC(CC(C4)C2)C3)cc1 | - | - | . | - | - | .
O=C(c1ccc(Cl)c(S(=O)(=O)N2CCCCC2)c1)N1CCN(c2ccccc2)CC1 | - | - | - | - | - | .
O=C(NN=Cc1cc(Br)ccc1O)Nc1ccccc1 | . | . | - | . | . | .
COc1ccccc1/C=C/C(=O)NCC(=O)NN=Cc1ccc2c(c1)OCO2 | . | . | - | . | . | .
C[C@H]1CN([C@@H](C)CO)C(=O)Cc2cc(NC(=O)CCC(F)(F)F)ccc2O[C@H]1CN(C)Cc1ccc(-c2ccccc2)cc1 | - | 5.7 | - | . | - | -
COc1ccccc1C(=O)Nc1ccc2c(c1)CCCN2C(=O)c1ccccc1 | - | 9.6 | - | - | - | -
Cc1ccc(NS(=O)(=O)c2ccc(C(=O)NC3CCN(Cc4ccccc4)CC3)cc2)cc1 | - | 13 | - | . | - | 4.8
CNC(=O)c1c(NC(=O)c2ccc(S(=O)(=O)N3CCCCC3)cc2)sc2c1CCN(C(C)C)C2 | - | - | - | - | - | .
Cc1cc(=O)oc2cc(OCC(=O)N3CCc4ccccc4C3)ccc12 | - | 4.2 | - | - | - | -
CCOC(=O)c1ccc(NC(=S)N2CCN(C)CC2)cc1 | - | 6.9 | - | - | - | -
O=c1c(N2CCOCC2)coc2ccccc12 | - | - | - | - | - | .
Cc1cccc(N=C2NC(=O)CS2)c1 | - | 6.4 | - | - | - | -
Nc1nc(-c2ccccn2)nc(N)c1Cc1c(F)cccc1Cl | - | 8.0 | - | - | - | -
Cc1nc2sccn2c(=O)c1S(=O)(=O)NCc1ccccc1Cl | - | 10 | - | - | - | -
O=C(Cn1cc(C=NO)c2ccccc21)N1CCOCC1 | . | . | - | . | . | .
O=C(Nc1cc([N+](=O)[O-])ccc1O)NC1CCS(=O)(=O)C1 (centres undefined) | - | - | - | . | - | .
